Experimental data from ChEMBL document CHEMBL4190402, “Development of a Novel Human Parathyroid Hormone Receptor 1 (hPTHR1) Agonist (CH5447240), a Potent and Orally Available Small Molecule for Treatment of Hypoparathyroidism” (J Med Chem, 2018).
pEC50, pIC50: −log10 of the molar value. ≈ marks a conversion by molar mass, not a printed value. Calls of active or inactive are those of the source. The calls are words filed in the database; no cut-off is given here.

Key:
[1] = biological target: T1, Parathyroid hormone/parathyroid hormone-related peptide receptor (Homo sapiens, UniProt Q03431); test: Displacement of 125I-PTH (1 to 15 residues) from human PTHR1 expressed in African green monkey COS7 cell membranes at 300 uM after 90 mins by gamma counting analysis
T1 sequence (Q03431 whole entry): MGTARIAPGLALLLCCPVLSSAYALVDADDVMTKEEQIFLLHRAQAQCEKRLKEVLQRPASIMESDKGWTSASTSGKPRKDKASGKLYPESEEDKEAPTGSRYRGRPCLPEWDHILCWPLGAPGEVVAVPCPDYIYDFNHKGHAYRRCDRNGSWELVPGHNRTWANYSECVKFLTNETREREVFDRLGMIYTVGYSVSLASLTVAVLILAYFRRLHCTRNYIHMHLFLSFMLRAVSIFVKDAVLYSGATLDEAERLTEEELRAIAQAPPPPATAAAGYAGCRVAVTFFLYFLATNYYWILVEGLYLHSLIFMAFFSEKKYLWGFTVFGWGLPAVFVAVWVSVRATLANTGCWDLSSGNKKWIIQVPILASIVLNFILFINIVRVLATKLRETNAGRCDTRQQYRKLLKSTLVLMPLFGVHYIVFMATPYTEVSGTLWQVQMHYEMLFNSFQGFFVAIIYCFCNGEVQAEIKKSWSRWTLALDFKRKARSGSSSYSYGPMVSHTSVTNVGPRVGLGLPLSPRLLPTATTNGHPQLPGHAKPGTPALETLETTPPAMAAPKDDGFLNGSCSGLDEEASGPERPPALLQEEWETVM

[2] = biological target: T2, Parathyroid hormone/parathyroid hormone-related peptide receptor (Homo sapiens) (UniProt Q03431); test: (§1) Agonist activity at human PTHR1 expressed in HKRKB7 cells assessed as accumulation of intracellular cAMP after 20 mins by enzyme immunoassay; format: functional, cell-based
T2 sequence (whole entry): T1 sequence (Q03431 whole entry)
Summary of the method: (§2)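 HKRK-B7 cells (LLC-PK1 stably expressing hPTHR1), 1.0 x 10^3 per well, seeded overnight, then exposed to serially diluted compound in McCoy's 5A with 2 mg/ml BSA, 1 mmol/l IBMX and 2 mmol/l HEPES for 20 min at 37°C. Cells washed, frozen, lysed in 50 mmol/l HCl, cAMP read by EIA.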

[3] = biological target: T1, Parathyroid hormone/parathyroid hormone-related peptide receptor; test: as §1; format: functional, cell-based; summary of the method: as §2
[4] = biological target: T2, Parathyroid hormone/parathyroid hormone-related peptide receptor (Homo sapiens); test: Displacement of 125I-PTH (1 to 15 residues) from human PTHR1 expressed in African green monkey COS7 cell membranes after 90 mins by gamma counting analysis
Summary of the method: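 Competition binding on membranes from COS-7 cells expressing human PTHR1. Incubated 90 min at room temperature, vacuum-filtered and washed, filter radioactivity gamma-counted. Nonspecific binding defined with excess (1x10^4 M as printed) unlabeled PTH(1-34).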

[5] = Solubility of the compound in FaSSIF at 1 mM by HPLC-UV analysis; format: physicochemical; conditions: FaSSIF
Summary of the method: (§3)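 A 1 mM DMSO stock (50 µL) was freeze-dried, then the residue taken up in 50 mM PBS pH 6.5 or FaSSIF pH 6.5. Sonicated 10 min, shaken 2 h, centrifuged, filtered. Filtrate concentration determined by HPLC-UV against each compound's calibration curve.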

[6] = Solubility of the compound in PBS at pH 6.5 at 1 mM by HPLC-UV analysis; format: physicochemical; conditions: PBS, pH 6.5; summary of the method: as §3
[7] = Intrinsic clearance in human liver microsomes assessed per mg protein at 1 uM after 30 mins in presence of NADPH by LC-MS/MS analysis; format: ADME, microsome; conditions: read-out: CLH
[8] = Intrinsic clearance in human liver microsomes assessed per mg protein at 1 uM after 30 mins in absence of NADPH by LC-MS/MS analysis; format: ADME, microsome; conditions: microsomes, 0.5 h, 1 µM
[9] = Half life in Crl:CD/SD IGS, CRJ rat at 3 mg/kg, iv by LC-MS/MS analysis; format: ADME, organism-based; conditions: in vivo
Summary of the method: (§4)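 Female 5-week-old rats, two per dose group, given 3 mg/kg orally or intravenously. Oral blood samples at 15 and 30 min, 1, 2, 4 and 6 h; intravenous sample at 3 min. Plasma drug measured by LC-MS/MS (detection limit 0.3 ng/ml). Parameters derived by noncompartmental analysis; mean of n=2.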

[10] = Half life in Crl:CD/SD IGS, CRJ rat at 3 mg/kg, po by LC-MS/MS analysis; format: ADME, organism-based; conditions: in vivo; summary of the method: as §4
[11] = Tmax in Crl:CD/SD IGS, CRJ rat at 3 mg/kg, po by LC-MS/MS analysis; format: ADME, organism-based; conditions: in vivo; summary of the method: as §4
[12] = Cmax in Crl:CD/SD IGS, CRJ rat at 3 mg/kg, po by LC-MS/MS analysis; format: ADME, organism-based; design: dose 3 mg/kg, route oral; conditions: in vivo; summary of the method: as §4
[13] = AUC (infinity) in Crl:CD/SD IGS, CRJ rat at 3 mg/kg, iv by LC-MS/MS analysis; format: ADME, organism-based; design: dose 3 mg/kg, route intravenous, time infinity; conditions: in vivo; summary of the method: as §4
[14] = AUC (infinity) in Crl:CD/SD IGS, CRJ rat at 3 mg/kg, po by LC-MS/MS analysis; format: ADME, organism-based; design: dose 3 mg/kg, time infinity, route oral; conditions: in vivo; summary of the method: as §4
[15] = Clearance in Crl:CD/SD IGS, CRJ rat at 3 mg/kg, iv by LC-MS/MS analysis; format: ADME, organism-based; conditions: in vivo; summary of the method: as §4
[16] = Clearance in Crl:CD/SD IGS, CRJ rat at 3 mg/kg, po by LC-MS/MS analysis; format: ADME, organism-based; conditions: in vivo; summary of the method: as §4
[17] = Volume of distribution at steady state in Crl:CD/SD IGS, CRJ rat at 3 mg/kg, iv by LC-MS/MS analysis; format: ADME, organism-based; conditions: in vivo, read-out: Vdss; summary of the method: as §4
[18] = Oral bioavailability in Crl:CD/SD IGS, CRJ rat at 3 mg/kg by LC-MS/MS analysis; format: ADME, organism-based; conditions: in vivo; summary of the method: as §4
hERG (KCNH2) = hERG (KCNH2) (Homo sapiens, UniProt Q12809); test: Inhibition of human ERG at a holding potential of -80 mV at 10 uM by automated patch clamp electrophysiology method
hERG (KCNH2), sequence (Q12809 whole entry, the tested form may be a part): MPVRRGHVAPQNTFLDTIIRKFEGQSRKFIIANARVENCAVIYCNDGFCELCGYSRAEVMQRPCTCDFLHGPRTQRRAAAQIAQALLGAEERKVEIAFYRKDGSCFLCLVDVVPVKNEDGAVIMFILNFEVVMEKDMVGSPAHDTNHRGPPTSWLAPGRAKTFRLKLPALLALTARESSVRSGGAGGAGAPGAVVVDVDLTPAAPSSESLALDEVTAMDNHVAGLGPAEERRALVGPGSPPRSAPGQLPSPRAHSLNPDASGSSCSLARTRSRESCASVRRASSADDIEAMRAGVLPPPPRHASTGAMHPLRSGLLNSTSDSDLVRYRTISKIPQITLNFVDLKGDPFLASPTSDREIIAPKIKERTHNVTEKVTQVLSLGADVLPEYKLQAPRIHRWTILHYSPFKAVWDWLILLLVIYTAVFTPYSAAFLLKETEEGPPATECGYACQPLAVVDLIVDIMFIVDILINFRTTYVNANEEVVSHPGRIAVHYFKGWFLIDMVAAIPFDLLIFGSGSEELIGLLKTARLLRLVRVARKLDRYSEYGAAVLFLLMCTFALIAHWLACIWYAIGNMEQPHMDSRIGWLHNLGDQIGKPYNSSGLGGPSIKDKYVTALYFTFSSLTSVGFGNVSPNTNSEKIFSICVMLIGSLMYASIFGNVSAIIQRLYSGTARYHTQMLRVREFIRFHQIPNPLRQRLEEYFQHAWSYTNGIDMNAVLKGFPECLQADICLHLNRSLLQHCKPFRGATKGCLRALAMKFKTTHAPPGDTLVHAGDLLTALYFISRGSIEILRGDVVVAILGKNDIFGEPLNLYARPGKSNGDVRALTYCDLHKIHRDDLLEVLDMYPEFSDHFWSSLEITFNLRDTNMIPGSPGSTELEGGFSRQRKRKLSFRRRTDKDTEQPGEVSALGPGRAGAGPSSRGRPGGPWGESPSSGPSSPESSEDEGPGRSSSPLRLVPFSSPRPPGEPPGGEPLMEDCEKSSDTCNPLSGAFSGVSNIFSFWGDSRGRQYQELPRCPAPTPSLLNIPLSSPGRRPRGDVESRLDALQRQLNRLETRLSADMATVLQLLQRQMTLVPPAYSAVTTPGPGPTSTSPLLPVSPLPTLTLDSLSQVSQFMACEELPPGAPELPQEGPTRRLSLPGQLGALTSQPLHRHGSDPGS

[19] = biological target: T2, Parathyroid hormone/parathyroid hormone-related peptide receptor (Homo sapiens); test: Ratio of IC50 for displacement of 125I-PTH (1 to 15 residues) from human PTHR1 expressed in African green monkey COS7 cell membranes to EC50 for agonist activity at human PTHR1 expressed in HKRKB7 cells assessed as accumulation of intracellular cAMP; format: functional
LLC-PK1 = test: Induction of cAMP production in porcine LLC-PK1 cells after 20 mins by enzyme immunoassay; format: functional, cell-based; conditions: Sus scrofa
Summary of the method: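 Counter-screen on parent LLC-PK1 cells lacking hPTHR1. Conditions match the HKRK-B7 assay: 20 min at 37°C in IBMX-containing assay medium, then cAMP read by EIA.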

Rattus norvegicus [20] = test: In vivo agonist activity at PTHR1 in po dosed Crl:CD(SD) rat TPTX model assessed as increase in serum calcium levels administered as single dose measured after 24 hrs by o-cresolphthalein complexone method; format: functional, organism-based
Summary of the method: (§5)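 Female 6-week-old Crl:CD(SD) rats after surgical TPTX; those with serum Ca <8.0 mg/dl at day 5 were used, and dosing began day 6. Single oral dose of 6, 19 or 60 mg/kg, or vehicle (10% DMSO/10% Kolliphor EL in 10% HPCD/0.752% glycine buffer), n=5 per group. Jugular blood taken under isoflurane before dosing and at 0.5, 1, 2, 4, 6, 10 and 24 h. Serum Ca measured by o-CPC, Pi by xanthine oxidase.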

Rattus norvegicus [21] = test: In vivo agonist activity at PTHR1 in po dosed Crl:CD(SD) rat TPTX model assessed as decrease in serum phosphorus levels administered as single dose measured after 24 hrs by xanthine oxidase method; format: functional, organism-based; summary of the method: as §5
Rattus norvegicus [22] = test: Tmax in Sprague-Dawley rat at 5 ug/kg, sc; format: ADME, organism-based; conditions: in vivo, 0.005 mg/kg
[23] = Half life in Sprague-Dawley rat at 5 ug/kg, sc; format: ADME, organism-based; conditions: in vivo, 0.005 mg/kg

SMILES: Cc1cc(N(C)C(N)=O)cc(C)c1CCS(=O)(=O)N1CCC2(CC1)N=C([C@H]1CC[C@H](C)CC1)NC2=O
- pIC50 [1]: 4.03
- EC20 [2]: 3 µM
- pEC50 [3]: 4.92
- inhibition [4]: 75%
- solubility at 1000 µM [5]: 0.25 mg/mL (≈ 483 µM)
- solubility at 1000 µM [6]: 0.099 mg/mL (≈ 191 µM)
- microsomal CLint at 1 µM [7]: 45 µL/min/mg
- CLint [8]: 0.14 µL/min/mg
- half-life [9]: 1.1 h
- half-life [10]: 1 h
- Tmax [11]: 1 h
- Cmax [12]: 1.36 µg/mL
- AUC(0-inf) [13]: 4.82 µg·h/mL
- AUC(0-inf) [14]: 2.65 µg·h/mL
- clearance [15]: 0.624 L/h/kg
- CL/F [16]: 1.14 L/h/kg
- Vd [17]: 0.395 L/kg
- bioavailability [18]: 55%
- inhibition at 10 µM (hERG (KCNH2)): 10%
- Ratio IC50/EC50 [19]: 8
- Activity (LLC-PK1): inactive
- Activity (Rattus norvegicus [20]): Dose-dependent effect
- Activity (Rattus norvegicus [21]): Dose-dependent effect

SMILES: CC[C@H](C)[C@H](NC(=O)[C@H](CCC(=O)O)NC(=O)[C@H](CO)NC(=O)[C@@H](NC(=O)[C@@H](N)CO)C(C)C)C(=O)N[C@@H](CCC(N)=O)C(=O)N[C@@H](CC(C)C)C(=O)N[C@@H](CCSC)C(=O)N[C@@H](Cc1cnc[nH]1)C(=O)N[C@@H](CC(N)=O)C(=O)N[C@@H](CC(C)C)C(=O)NCC(=O)N[C@@H](CCCCN)C(=O)N[C@@H](Cc1cnc[nH]1)C(=O)N[C@@H](CC(C)C)C(=O)N[C@@H](CC(N)=O)C(=O)N[C@@H](CO)C(=O)N[C@@H](CCSC)C(=O)N[C@@H](CCC(=O)O)C(=O)N[C@@H](CCCN=C(N)N)C(=O)N[C@H](C(=O)N[C@@H](CCC(=O)O)C(=O)N[C@@H](Cc1c[nH]c2ccccc12)C(=O)N[C@@H](CC(C)C)C(=O)N[C@@H](CCCN=C(N)N)C(=O)N[C@@H](CCCCN)C(=O)N[C@@H](CCCCN)C(=O)N[C@@H](CC(C)C)C(=O)N[C@@H](CCC(N)=O)C(=O)N[C@@H](CC(=O)O)C(=O)N[C@H](C(=O)N[C@@H](Cc1cnc[nH]1)C(=O)N[C@@H](CC(N)=O)C(=O)N[C@@H](Cc1ccccc1)C(=O)O)C(C)C)C(C)C [TERIPARATIDE]
- Tmax (Rattus norvegicus [22]): 0.25 h
- half-life [23]: 0.5 h
